The target of assay [1] is T1, Protein mono-ADP-ribosyltransferase PARP10 (Homo sapiens, UniProt Q53GL7).
T1 sequence (Q53GL7 whole entry): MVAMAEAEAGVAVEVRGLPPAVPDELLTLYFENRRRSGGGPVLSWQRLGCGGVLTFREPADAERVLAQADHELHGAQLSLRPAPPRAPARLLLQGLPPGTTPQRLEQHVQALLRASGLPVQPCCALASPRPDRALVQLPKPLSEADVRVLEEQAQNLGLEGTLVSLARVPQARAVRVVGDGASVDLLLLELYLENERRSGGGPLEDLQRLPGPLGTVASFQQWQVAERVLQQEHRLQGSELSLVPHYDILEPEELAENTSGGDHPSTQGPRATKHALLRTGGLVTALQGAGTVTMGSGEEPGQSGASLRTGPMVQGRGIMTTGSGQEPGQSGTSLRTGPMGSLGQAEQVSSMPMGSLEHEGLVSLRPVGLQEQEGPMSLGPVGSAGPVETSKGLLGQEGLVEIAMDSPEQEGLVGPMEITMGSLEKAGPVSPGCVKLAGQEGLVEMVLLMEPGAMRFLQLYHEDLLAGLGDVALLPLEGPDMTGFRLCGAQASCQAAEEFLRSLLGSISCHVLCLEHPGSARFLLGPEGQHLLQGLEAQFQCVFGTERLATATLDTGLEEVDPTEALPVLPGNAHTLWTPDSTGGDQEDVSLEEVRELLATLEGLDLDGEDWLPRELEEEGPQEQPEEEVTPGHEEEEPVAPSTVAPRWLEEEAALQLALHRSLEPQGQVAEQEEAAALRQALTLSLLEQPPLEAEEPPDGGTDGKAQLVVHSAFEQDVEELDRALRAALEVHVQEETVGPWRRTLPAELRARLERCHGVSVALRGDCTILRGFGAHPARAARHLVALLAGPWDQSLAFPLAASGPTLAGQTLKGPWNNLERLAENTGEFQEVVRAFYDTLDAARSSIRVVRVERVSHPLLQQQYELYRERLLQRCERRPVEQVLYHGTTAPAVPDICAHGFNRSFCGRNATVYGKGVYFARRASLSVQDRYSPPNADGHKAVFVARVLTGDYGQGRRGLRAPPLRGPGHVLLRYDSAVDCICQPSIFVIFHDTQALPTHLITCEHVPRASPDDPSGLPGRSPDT
As to the kind of experiment: Inhibition of N-terminal FLAG-tagged and C-terminal strep-tagged human PARP10 (805 to 1025 residues) expressed in baculovirus infected Sf9 cells assessed as reduction in NAD+-dependent ADP ribosylation using histone as substrate incubated for 1 hr in presence of biotinylated NAD+ and activated DNA by chemiluminescence based microplate reader assay. An outline of the steps:
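The IC50 was derived from a concentration-dependent inhibition curve for PARP10 in the histone ADP-ribosylation assay.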

Assay [2] deals with T2, Protein mono-ADP-ribosyltransferase PARP3 (Homo sapiens) (UniProt Q9Y6F1).
T2 sequence (whole entry): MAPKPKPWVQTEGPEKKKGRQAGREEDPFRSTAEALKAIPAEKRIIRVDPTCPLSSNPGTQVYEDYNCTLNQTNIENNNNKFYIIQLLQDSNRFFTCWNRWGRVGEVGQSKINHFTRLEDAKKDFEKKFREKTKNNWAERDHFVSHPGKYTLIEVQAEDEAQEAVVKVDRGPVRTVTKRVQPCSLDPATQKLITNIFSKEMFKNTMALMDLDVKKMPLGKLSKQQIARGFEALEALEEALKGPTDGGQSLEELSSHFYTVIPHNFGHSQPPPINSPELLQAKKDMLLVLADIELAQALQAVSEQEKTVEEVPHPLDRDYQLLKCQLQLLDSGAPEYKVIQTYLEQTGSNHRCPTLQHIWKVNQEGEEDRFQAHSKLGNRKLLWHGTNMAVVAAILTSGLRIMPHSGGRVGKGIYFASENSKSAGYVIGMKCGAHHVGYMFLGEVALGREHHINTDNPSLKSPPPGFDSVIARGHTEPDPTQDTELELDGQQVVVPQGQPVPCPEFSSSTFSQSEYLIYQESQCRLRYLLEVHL
The experiment in a line: Inhibition of N-terminal GST tagged full length human PARP3 expressed in baculovirus infected Sf9 cells assessed as reduction in NAD+-dependent ADP ribosylation using histone as substrate at 10 uM incubated for 1 hr in presence of biotinylated NAD+ and activated DNA by chemiluminescence based microplate reader assay relative to control.

Assay [3] addresses T3, Protein mono-ADP-ribosyltransferase PARP11 (Homo sapiens) (UniProt Q9NR21).
T3 sequence (whole entry): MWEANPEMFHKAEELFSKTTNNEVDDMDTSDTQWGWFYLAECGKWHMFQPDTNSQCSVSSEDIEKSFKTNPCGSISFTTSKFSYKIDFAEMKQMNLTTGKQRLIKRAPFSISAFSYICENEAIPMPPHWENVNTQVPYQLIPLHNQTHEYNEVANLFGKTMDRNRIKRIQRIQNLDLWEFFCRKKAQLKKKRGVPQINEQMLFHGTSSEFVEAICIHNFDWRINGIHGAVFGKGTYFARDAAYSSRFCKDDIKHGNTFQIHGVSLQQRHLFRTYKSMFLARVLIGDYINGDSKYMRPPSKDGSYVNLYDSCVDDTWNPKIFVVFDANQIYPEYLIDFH
As to the kind of experiment: Inhibition of N-terminal GST tagged human PARP11 (8 to 338 residues) expressed in baculovirus infected Sf9 cells assessed as reduction in NAD+-dependent ADP ribosylation using histone as substrate at 10 uM incubated for 1 hr in presence of biotinylated NAD+ and activated DNA by chemiluminescence based microplate reader assay relative to control.

Each structure is given as a SMILES string.

The term IC50 denotes the concentration that inhibits the measured activity by half. A word on the inhibition: it is the relative decrease from the control value, in per cent. Regarding `CNC(=O)[C@H](CNC(=O)CCc1nc2ccccc2[nH]c1=O)NC(=O)c1ccc2c(c1)CCCC2=O`, in assay [1], the concentration for half-maximal inhibition (IC50) was 6 µM. Moreover, the inhibition in assay [2] and in assay [3] was less than 25% in each case.
As to `CC1(CNC(=O)COc2cccc3c2CCCC3=O)CCN(C(=O)CCc2nc3ccccc3[nH]c2=O)CC1`, the IC50 in assay [1] stood at 3.9 µM. In addition, the results for the inhibition in assay [2] and in assay [3] were 22% and more than 50%, respectively.

These data come from ChEMBL document CHEMBL4699460, “Integrating DNA-encoded chemical libraries with virtual combinatorial library screening: Optimizing a PARP10 inhibitor” (Bioorg Med Chem Lett, 2020).
